In ChEMBL document CHEMBL4359857, “Design, synthesis and biological evaluation of chalcones as reversers of P-glycoprotein-mediated multidrug resistance” (Eur J Med Chem, 2019):
Calls of active or inactive are those of the source. The rule behind the calls is not given here.

Tests used:
[1] = Cytotoxicity against human MCF7/Dox cells assessed as cell survival at 12.5 uM after 48 hrs by MTT assay relative to control; format: cell-based; conditions: read-out: Survival
MCF7-DOX [2] = experiment: Cytotoxicity against human MCF7/Dox cells assessed as reduction in cell viability after 48 hrs by MTT assay; format: cell-based
[3] = Reversal of P-gp-mediated multidrug resistance in human MCF7/Dox cells assessed as potentiation of doxorubicin-induced cytotoxicity by measuring doxorubicin IC50 at 12.5 uM after 48 hrs by MTT assay (reference value: 51.19 +/- 0.95 microM)
MCF7-DOX [4] = experiment: Antitumour activity against human MCF7/Dox cells xenografted in Balb/c mouse assessed as tumour growth inhibition at 2 mg/kg measured after 30 days; format: functional, organism-based
MCF7-DOX [5] = experiment: Down regulation of p-gp protein expression in human MCF7/Dox cells at 12.5 uM in presence of doxorubicin by Western blotting analysis; format: functional, cell-based; conditions: TDE = time-dependent effect
Outline: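 MCF-7/DOX cells exposed to compound (12.5 µM), DOX (8 µM), or the combination for 24 h and 48 h. P-gp protein measured by western blot. MCF-7 parental cells used as reference.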

[6] = Cytotoxicity against human H69AR cells assessed as growth inhibition after 48 hrs by MTT assay; format: cell-based
[7] = Toxicity in Balb/c mouse xenografted with human MCF7/Dox cells assessed as body weight at 5 to 15 mg/kg administered for 30 days and measured for every 2 days; format: organism-based; conditions: in vivo
MCF7-DOX [8] = experiment: Antimigratory activity against human MCF7/Dox cells after 36 hrs by crystal violet staining based transwell migration assay; format: functional, cell-based
Outline: (§1)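 Transwell migration assay with MCF-7 or MCF-7/DOX cells treated 36 h. Migrated cells quantified against untreated control cells. Means ± SD, n = 3.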

[9] = Cytotoxicity against MDCK2 cells assessed as growth inhibition after 48 hrs by MTT assay; format: cell-based, Canis lupus familiaris; conditions: dog, MDCK2 (MDCK-II) cells
MCF7-DOX [10] = experiment: Antimigratory activity against human MCF7/Dox cells after 24 hrs by wound healing assay; format: functional, cell-based
Outline: (§2)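 Wound-healing assay on confluent monolayers of MCF-7 or MCF-7/DOX cells. Cells treated 24 h, then wound width imaged and migration quantified against untreated control cells. Means ± SD, n = 3.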

[11] = target: ATP-dependent translocase ABCB1 (Homo sapiens, UniProt P08183); experiment: Reversal of P-gp mediated drug efflux in human MCF7/Dox cells assessed as increase in intracellular doxorubicin accumulation at 12.5 uM after 24 hrs by DAPI based fluorescence microscopic analysis; format: cell-based
ATP-dependent translocase ABCB1, sequence (P08183 whole entry): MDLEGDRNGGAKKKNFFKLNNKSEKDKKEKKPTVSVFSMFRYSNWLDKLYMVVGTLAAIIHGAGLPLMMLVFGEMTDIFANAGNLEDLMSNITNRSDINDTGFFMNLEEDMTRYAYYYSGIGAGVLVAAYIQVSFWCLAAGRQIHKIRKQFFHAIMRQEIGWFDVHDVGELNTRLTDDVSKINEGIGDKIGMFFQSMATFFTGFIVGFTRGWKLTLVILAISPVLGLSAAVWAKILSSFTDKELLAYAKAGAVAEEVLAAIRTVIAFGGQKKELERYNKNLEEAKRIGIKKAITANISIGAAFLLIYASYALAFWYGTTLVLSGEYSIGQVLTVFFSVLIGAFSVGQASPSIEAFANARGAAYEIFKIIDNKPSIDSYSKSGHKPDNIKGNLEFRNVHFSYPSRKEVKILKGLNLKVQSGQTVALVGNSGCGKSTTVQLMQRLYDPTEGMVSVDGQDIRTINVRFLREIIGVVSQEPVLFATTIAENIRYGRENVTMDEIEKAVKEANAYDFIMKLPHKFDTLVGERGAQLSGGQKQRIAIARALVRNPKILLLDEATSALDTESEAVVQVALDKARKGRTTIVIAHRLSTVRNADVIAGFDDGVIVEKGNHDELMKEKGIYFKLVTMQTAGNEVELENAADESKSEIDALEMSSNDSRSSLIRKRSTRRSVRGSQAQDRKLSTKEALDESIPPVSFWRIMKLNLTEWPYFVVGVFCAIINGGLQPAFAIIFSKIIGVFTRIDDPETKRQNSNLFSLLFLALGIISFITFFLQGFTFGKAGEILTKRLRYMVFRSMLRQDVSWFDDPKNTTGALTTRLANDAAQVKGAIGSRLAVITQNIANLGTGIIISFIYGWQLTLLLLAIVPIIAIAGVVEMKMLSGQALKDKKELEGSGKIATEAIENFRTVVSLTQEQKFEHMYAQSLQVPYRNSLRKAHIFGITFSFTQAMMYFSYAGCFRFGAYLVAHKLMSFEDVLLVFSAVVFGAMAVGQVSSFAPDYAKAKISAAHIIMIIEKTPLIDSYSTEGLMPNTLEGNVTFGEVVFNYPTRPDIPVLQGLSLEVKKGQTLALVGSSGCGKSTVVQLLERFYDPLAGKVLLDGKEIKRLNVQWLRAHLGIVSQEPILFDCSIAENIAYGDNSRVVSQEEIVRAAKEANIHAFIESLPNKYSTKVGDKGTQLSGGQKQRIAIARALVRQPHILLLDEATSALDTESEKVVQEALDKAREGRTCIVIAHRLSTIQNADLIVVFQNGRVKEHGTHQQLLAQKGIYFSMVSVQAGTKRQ
Outline: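 MCF-7/DOX cells exposed to DOX 8 µM with or without compound at 12.5 µM. Nuclei stained with DAPI. Intracellular DOX red fluorescence imaged by fluorescence microscopy.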

MCF7 [12] = experiment: Antimigratory activity against human MCF7 cells after 24 hrs by wound healing assay; format: functional, cell-based; outline: as §2
[13] = Toxicity in Balb/c mouse xenografted with human MCF7/Dox cells assessed as effect on body weight at 5 to 15 mg/kg in presence of doxorubicin and measured after 30 days; format: organism-based; conditions: in vivo, 720 h
MCF7-DOX [14] = experiment: Down regulation of p-gp mRNA expression in human MCF7/Dox cells at 12.5 uM in presence of doxorubicin after 48 hrs by RT-PCR analysis; format: functional, cell-based
Outline: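 MCF-7/DOX cells exposed for 48 h to compound (12.5 µM), DOX (8 µM), or both. P-gp mRNA measured by RT-PCR versus control and DOX-alone groups.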

[15] = Cytotoxicity against MDCK2 cells expressing BCRP assessed as growth inhibition after 48 hrs by MTT assay; format: ADME, cell-based, Canis lupus familiaris; conditions: dog, MDCK2 (MDCK-II) cells expressing BCRP
[16] = target: T1, Broad substrate specificity ATP-binding cassette transporter ABCG2 (Homo sapiens, UniProt Q9UNQ0); experiment: Reversal of ABCG2 (unknown origin)-mediated multidrug resistance expressed in MDCK2 cells assessed as potentiation of mitoxantrone-induced cytotoxicity at 25 uM after 48 hrs by MTT assay; format: cell-based
T1 sequence (Q9UNQ0 whole entry): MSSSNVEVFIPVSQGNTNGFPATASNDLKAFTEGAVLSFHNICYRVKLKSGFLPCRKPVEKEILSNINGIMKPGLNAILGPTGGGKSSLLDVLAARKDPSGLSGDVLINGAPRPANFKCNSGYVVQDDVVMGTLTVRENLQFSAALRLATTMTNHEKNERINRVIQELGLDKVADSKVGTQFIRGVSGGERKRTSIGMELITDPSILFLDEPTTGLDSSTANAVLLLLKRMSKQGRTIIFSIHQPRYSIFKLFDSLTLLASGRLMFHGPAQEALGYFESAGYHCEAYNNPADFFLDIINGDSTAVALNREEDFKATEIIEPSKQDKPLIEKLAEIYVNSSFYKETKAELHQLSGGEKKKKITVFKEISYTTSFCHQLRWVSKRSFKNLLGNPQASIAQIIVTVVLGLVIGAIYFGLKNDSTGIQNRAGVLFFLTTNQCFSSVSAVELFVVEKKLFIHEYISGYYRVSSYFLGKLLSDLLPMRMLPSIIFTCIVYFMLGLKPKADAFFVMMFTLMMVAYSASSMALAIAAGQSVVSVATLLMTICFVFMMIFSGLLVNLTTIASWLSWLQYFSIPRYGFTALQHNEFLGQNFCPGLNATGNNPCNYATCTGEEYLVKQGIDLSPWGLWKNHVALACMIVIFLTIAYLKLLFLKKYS
Outline: (§3)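 Transporter selectivity screen by MTT in H69AR (MRP1-overexpressing) with doxorubicin, and in MDCK II BCRP with mitoxantrone. Compound tested at 12.5 and 25 µM alongside the cytostatic. Reversal read as decreased viability versus cytostatic alone.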

MCF7-DOX [17] = experiment: Antitumour activity against human MCF7/Dox cells xenografted in Balb/c mouse assessed as reduction in tumour volume at 5 to 15 mg/kg and measured after 30 days; format: functional, organism-based
MCF7 [18] = experiment: Antimigratory activity against human MCF7 cells after 36 hrs by crystal violet staining based transwell migration assay; format: functional, cell-based; outline: as §1
[19] = Cytotoxicity against human MCF7/Dox cells assessed as growth inhibition after 48 hrs by MTT assay; format: cell-based
MCF7-DOX [20] = experiment: Antitumour activity against human MCF7/Dox cells xenografted in Balb/c mouse assessed as tumour growth inhibition at 5 to 15 mg/kg in presence of doxorubicin and measured after 30 days; format: functional, organism-based
MCF7-DOX [21] = experiment: Antitumour activity against human MCF7/Dox cells xenografted in Balb/c mouse assessed as reduction in tumour weight at 5 to 15 mg/kg and measured after 30 days; format: functional, organism-based
[22] = Cytotoxicity against human H69 cells assessed as growth inhibition after 48 hrs by MTT assay; format: cell-based; conditions: H69 cells (NCI-H69)
[23] = target: Multidrug resistance-associated protein 1 (Homo sapiens, UniProt P33527); experiment: Reversal of MRP-1 (unknown origin)-mediated multidrug resistance expressed in human H69AR cells assessed as potentiation of doxorubicin-induced cytotoxicity at 25 uM after 48 hrs by MTT assay; format: cell-based; outline: as §3
Multidrug resistance-associated protein 1, sequence (P33527 whole entry): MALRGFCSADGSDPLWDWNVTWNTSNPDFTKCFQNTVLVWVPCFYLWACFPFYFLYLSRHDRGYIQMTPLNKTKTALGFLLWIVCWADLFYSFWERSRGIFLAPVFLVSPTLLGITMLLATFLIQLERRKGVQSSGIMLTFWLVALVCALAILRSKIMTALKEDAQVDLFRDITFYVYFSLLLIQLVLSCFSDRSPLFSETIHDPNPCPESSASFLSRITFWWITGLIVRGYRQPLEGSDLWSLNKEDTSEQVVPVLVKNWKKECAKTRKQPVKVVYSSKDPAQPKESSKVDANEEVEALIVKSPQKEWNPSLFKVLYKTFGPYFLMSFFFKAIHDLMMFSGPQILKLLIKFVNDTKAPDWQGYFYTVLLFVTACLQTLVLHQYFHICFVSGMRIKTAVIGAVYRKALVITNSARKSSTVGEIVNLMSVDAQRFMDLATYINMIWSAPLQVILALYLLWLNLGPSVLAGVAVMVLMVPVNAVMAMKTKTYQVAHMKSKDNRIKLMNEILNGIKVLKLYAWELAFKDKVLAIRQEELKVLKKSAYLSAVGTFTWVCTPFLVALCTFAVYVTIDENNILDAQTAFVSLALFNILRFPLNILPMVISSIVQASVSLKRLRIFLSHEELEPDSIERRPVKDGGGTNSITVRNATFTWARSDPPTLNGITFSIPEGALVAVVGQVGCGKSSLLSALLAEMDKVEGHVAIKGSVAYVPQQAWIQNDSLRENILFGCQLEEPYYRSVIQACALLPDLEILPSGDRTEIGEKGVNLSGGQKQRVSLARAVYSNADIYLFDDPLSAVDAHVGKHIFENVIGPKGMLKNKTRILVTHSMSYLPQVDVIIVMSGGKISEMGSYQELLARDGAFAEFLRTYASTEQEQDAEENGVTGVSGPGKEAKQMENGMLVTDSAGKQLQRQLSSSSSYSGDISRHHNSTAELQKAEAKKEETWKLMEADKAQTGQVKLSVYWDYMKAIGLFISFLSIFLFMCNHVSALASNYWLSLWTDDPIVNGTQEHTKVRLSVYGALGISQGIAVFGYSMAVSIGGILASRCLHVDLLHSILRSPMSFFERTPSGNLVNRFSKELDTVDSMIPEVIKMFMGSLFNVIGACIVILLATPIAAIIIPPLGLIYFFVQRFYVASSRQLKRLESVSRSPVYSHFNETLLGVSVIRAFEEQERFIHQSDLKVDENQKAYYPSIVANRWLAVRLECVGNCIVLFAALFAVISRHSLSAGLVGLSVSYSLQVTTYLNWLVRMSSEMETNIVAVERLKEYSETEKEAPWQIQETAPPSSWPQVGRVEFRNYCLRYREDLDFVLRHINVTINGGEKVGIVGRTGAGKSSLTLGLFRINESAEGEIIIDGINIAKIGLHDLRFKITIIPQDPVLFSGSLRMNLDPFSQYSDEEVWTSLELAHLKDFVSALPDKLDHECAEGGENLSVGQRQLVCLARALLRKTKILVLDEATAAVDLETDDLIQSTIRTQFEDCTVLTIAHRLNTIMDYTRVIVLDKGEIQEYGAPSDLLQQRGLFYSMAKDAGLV

[24] = Cytotoxicity against human MCF7 cells assessed as growth inhibition after 48 hrs by MTT assay; format: cell-based

| SMILES | viability at 48 h, 12.5 µM [1] [%] | IC50 (MCF7-DOX [2]) [µM] | further results |
| --- | --- | --- | --- |
| COc1cc(OC)c(C(=O)/C=C/c2ccccc2)c(O)c1CC=C(C)C | 90.6 | 65.4 | IC50 [3]: 20.64 µM |
| CCCc1c(OC)cc(OC)c(C(=O)/C=C/c2cccc(N3CCNCC3)c2)c1O | > 99 | > 100 |  |
| COc1cc(OC)c(C(=O)/C=C/c2ccc(N3CCNCC3)cc2)c(O)c1CC=C(C)C | 98.3 | 57.8 | IC50 [3]: 14.84 µM |
| CCCCCc1c(OC)cc(OC)c(C(=O)/C=C/c2cccc(N3CCNCC3)c2)c1O | 93.6 | > 100 |  |
| COc1cc(O)c(C(=O)/C=C/c2cccc(N3CCNCC3)c2)c(OC)c1 | > 99 | 99.2 |  |
| COc1cc(OC)c(C(=O)/C=C/c2ccc(C(F)(F)F)cc2)c(O)c1CC=C(C)C | > 99 | 73.7 | IC50 [3]: 23.59 µM |
| COc1cc(O)c(C(=O)/C=C/c2cccc(N3CCN(C(=O)OC(C)(C)C)CC3)c2)c(OC)c1 | 85.4 | 56.7 | IC50 [3]: 39.95 µM |
| COc1cc(OC)c(C(=O)/C=C/c2ccc(N(C)C)cc2)c(O)c1CC=C(C)C | > 99 | > 100 |  |
| COc1cc(OC)c(C(=O)/C=C/c2ccc(OC)c(OC)c2OC)c(O)c1CC=C(C)C | 91.9 | 62.6 |  |
| COc1cc(OC)c(C(=O)/C=C/c2cccc(F)c2)c(O)c1CC=C(C)C | 92.7 | 45.4 |  |
| COc1c(C)c(O)c(C)c(O)c1C(=O)/C=C/c1ccccc1 | 86 | 46.8 |  |
| COc1cccc2c1C(=O)c1c(O)c3c(c(O)c1C2=O)C[C@@](O)(C(=O)CO)C[C@@H]3O[C@H]1C[C@H](N)[C@H](O)[C@H](C)O1 |  |  | inhibition (MCF7-DOX [4]): inactive |
| COc1cc(O)c(C(=O)/C=C/c2cccc(N3CCOCC3)c2)c(OC)c1 | > 99 | > 100 |  |
| COc1cc(OC)c(C(=O)/C=C/c2cccc(N3CCNCC3)c2)c(O)c1CC=C(C)C | > 99 | 99.9 | inhibition (MCF7-DOX [5]): Tde; GI50 at 48 h [6]: 91.7 µM; Activity [7]: Non-Toxic; inhibition (MCF7-DOX [8]): Active; GI50 at 48 h [9]: > 100 µM; inhibition (MCF7-DOX [10]): Active; inhibition (INH) [11]: Active; inhibition (MCF7 [12]): Active; Activity [13]: Non-Toxic; inhibition (MCF7-DOX [14]): Active; GI50 at 48 h [15]: > 100 µM; inhibition (INH) [16]: Not Active; inhibition (MCF7-DOX [17]): inactive; inhibition (MCF7 [18]): Active; GI50 at 48 h [19]: > 100 µM; TGI (MCF7-DOX [20]): Active; inhibition (MCF7-DOX [21]): inactive; GI50 at 48 h [22]: > 100 µM; inhibition (INH) [23]: Not Active; GI50 at 48 h [24]: > 100 µM |
| COc1cc(O)c(C(=O)/C=C/c2cccc(N3CCN(C(=O)c4ccc(OC)c(OC)c4)CC3)c2)c(OC)c1 | > 99 | > 100 |  |
| COc1cc(OC)c(C(=O)/C=C/c2cccc([N+](=O)[O-])c2)c(O)c1CC=C(C)C | > 99 | 57 | IC50 [3]: 8.83 µM |
| COc1cc(OC)c(C(=O)/C=C/c2ccc(F)cc2)c(O)c1CC=C(C)C | 94.3 | 53.7 | IC50 [3]: 17.96 µM |

| SMILES | viability at 48 h, 12.5 µM [1] [%] | IC50 (MCF7-DOX [2]) [µM] | further results |
| --- | --- | --- | --- |
| CCc1c(OC)cc(OC)c(C(=O)/C=C/c2cccc(N3CCNCC3)c2)c1O | 89.5 | > 100 |  |
| COc1cc(OC)c(C(=O)/C=C/c2cccc(Cl)c2)c(O)c1CC=C(C)C | > 99 | 59.5 |  |
| COc1cc(OC)c(C(=O)/C=C/c2cccc(N3CCOCC3)c2)c(O)c1CC=C(C)C | > 99 | > 100 |  |
| COc1cc(OC)c(C(=O)/C=C/c2cccc(N3CCN(C)CC3)c2)c(O)c1CC=C(C)C | > 99 | > 100 | IC50 [3]: 23.59 µM |
| COc1ccc(/C=C/C(=O)c2c(OC)cc(OC)c(CC=C(C)C)c2O)cc1 | > 99 | 46.9 |  |
| COc1cc(OC)c(C(=O)/C=C/c2cccc(N3CCNCC3)c2)c(O)c1C | 95.8 | 98.7 | IC50 [3]: 4 µM |
| COc1cc(O)c(C(=O)/C=C/c2cccc(N3CCN(C)CC3)c2)c(OC)c1 | > 99 | 62.2 |  |
| COc1cc(O)c(C(=O)/C=C/c2ccc(N3CCN(C(=O)OC(C)(C)C)CC3)cc2)c(OC)c1 | 90.6 | 47.3 |  |
| COc1cc(OC)c(C(=O)/C=C/c2ccc(N3CCN(C(=O)OC(C)(C)C)CC3)cc2)c(O)c1CC=C(C)C | > 99 | > 100 |  |
| COc1cc(OC)c(C(=O)/C=C/c2cccc(C(F)(F)F)c2)c(O)c1CC=C(C)C | 91.6 | 66.6 |  |
| COc1ccc(C(=O)/C=C/c2cccc(N3CCNCC3)c2)c(OC)c1 | 96.4 | 95 |  |
| COc1cc(OC)c(C(=O)/C=C/c2cccc(N3CCN(C(=O)OC(C)(C)C)CC3)c2)c(O)c1CC=C(C)C | 93 | 42.6 |  |
| COc1cccc(/C=C/C(=O)c2c(OC)cc(OC)c(CC=C(C)C)c2O)c1 | > 99 | 49.2 |  |
| CCCCc1c(OC)cc(OC)c(C(=O)/C=C/c2cccc(N3CCNCC3)c2)c1O | 91.6 | > 100 |  |
| COc1cc(OC)c(C(=O)/C=C/c2cc(OC)c(OC)c(OC)c2)c(O)c1CC=C(C)C | 90.8 | 74.9 | IC50 [3]: 26.56 µM |
| COc1cc(OC)c(C(=O)/C=C/c2ccc(Cl)cc2)c(O)c1CC=C(C)C | 90.1 | 43.4 |  |
| COc1cc(O)c(C(=O)/C=C/c2ccc(N3CCNCC3)cc2)c(OC)c1 | 94.2 | 67.5 | IC50 [3]: 16.62 µM |
